In ChEMBL document CHEMBL3751740, “New MKLP-2 inhibitors in the paprotrain series: Design, synthesis and biological evaluations” (Bioorg Med Chem, 2016):
Active and inactive are the calls of the source. No cut-off for these calls is given here.

Tests used:
[1] = molecular target: T1, Kinesin-like protein KIF20A (Homo sapiens, UniProt O95235); assay: Inhibition of microtubule-stimulated N-terminal MKLP-2 (56 to 505 residues) ATPase activity isolated from human hepatocellular carcinoma cells by pyruvate kinase/lactate dehydrogenase enzyme linked assay
T1 sequence (O95235 whole entry): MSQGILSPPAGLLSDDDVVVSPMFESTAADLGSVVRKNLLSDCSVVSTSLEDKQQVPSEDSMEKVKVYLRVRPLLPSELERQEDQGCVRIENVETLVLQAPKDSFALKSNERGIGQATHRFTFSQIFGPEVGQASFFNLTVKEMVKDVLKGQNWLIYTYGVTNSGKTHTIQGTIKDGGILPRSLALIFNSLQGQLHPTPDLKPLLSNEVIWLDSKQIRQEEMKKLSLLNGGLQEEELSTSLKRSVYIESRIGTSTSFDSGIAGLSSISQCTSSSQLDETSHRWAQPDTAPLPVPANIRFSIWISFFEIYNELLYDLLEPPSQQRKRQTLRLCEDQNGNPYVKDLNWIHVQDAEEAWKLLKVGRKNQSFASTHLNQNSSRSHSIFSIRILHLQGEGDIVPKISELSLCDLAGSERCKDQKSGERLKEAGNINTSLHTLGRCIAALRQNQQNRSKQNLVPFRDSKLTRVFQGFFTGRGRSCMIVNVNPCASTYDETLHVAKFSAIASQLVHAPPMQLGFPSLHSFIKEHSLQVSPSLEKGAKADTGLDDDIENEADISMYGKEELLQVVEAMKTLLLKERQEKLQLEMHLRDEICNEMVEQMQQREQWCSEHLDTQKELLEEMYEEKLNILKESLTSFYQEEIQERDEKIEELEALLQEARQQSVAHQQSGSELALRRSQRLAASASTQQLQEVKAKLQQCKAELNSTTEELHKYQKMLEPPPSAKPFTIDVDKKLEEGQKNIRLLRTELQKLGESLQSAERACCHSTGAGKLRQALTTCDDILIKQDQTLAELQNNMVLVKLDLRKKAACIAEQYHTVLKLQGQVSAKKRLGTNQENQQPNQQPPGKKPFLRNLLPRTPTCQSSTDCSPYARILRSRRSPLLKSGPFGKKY

KB [2] = assay: Growth inhibition of human KB cells after 72 hrs by MTS assay; assay type: functional
[3] = (§1) Inhibition of sheep brain tubulin polymerization by UV spectrophotometric analysis; parameters: species or system Ovis aries
How it was run: (§2)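 Tubulin purified from sheep brain by two assembly/disassembly cycles, about 2–3 mg/mL in 0.1 M MES, 0.5 mM MgCl2, 1 mM EGTA, 1 mM GTP, pH 6.6. Compound in DMSO added at 0 °C, then moved to a 37 °C thermostated cell. Assembly followed by turbidity at 350 nm for a few min.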

[4] = molecular target: T1, Kinesin-like protein KIF20A; assay: Inhibition of N-terminal MKLP2 (56 to 505 residues) ATPase basal activity isolated from human hepatocellular carcinoma cells by pyruvate kinase/lactate dehydrogenase enzyme linked assay
KB [5] = assay: Growth inhibition of human KB cells at 1 uM after 72 hrs by MTS assay; assay type: functional; details: for inhibition of growth at 1 µM: read-out: GI
How it was run: (§3)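 KB cells were grown in DMEM with 25 mM glucose and 10% FCS at 37 °C, 5% CO2, and seeded at 500 cells/well. 24 h later, compound in DMSO (1% final) was added at 10 µM or 1 µM for 72 h; controls received DMSO alone. Runs were in duplicate. Viable cells were read with MTS at 490 nm.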

Ovis aries [6] = species on record: Ovis aries; assay: as §1; parameters: concentration or dose not given beside the values; how it was run: as §2
Ovis aries [7] = species on record: Ovis aries; assay: Induction of sheep brain microtubule disassembly by UV spectrophotometric analysis
How it was run: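 Sheep brain tubulin, purified by two assembly/disassembly cycles and held in MES buffer with GTP at pH 6.6, was polymerized at 37 °C for 10 min. Compound was then added to the MTs at 0 °C and depolymerization was followed over the next few minutes by turbidity at 350 nm.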

KB [8] = assay: Growth inhibition of human KB cells at 10 uM after 72 hrs by MTS assay; assay type: functional; details: for inhibition of growth at 10 µM: read-out: GI; how it was run: as §3
Ovis aries [9] = species on record: Ovis aries; assay: Inhibition of sheep brain microtubule disassembly by UV spectrophotometric analysis; parameters: concentration or dose not given beside the values

| IC50 [1] | GI50 (KB [2]) | IC50 [3] | IC50 [4] | inhibition (Ovis aries [6]; concentration not given here) | Activity (Ovis aries [7]) | inhibition (Ovis aries [6]) | Activity (Ovis aries [9]) | SMILES | inhibition of growth at 1 µM (KB [5]) | inhibition of growth at 10 µM (KB [8]) | growth inhibition (GI) (KB [8]) | growth inhibition (GI) (KB [5]) |
| --- | --- | --- | --- | --- | --- | --- | --- | --- | --- | --- | --- | --- |
| Not Active | 0.001 µM | 1 µM | Not Active | – | – | – | – | CC(=O)O[C@H]1C(=O)[C@@]2(C)[C@H]([C@H](OC(=O)c3ccccc3)[C@]3(O)C[C@H](OC(=O)[C@H](O)[C@@H](NC(=O)c4ccccc4)c4ccccc4)C(C)=C1C3(C)C)[C@]1(OC(C)=O)CO[C@@H]1C[C@@H]2O [PACLITAXEL] | – | – | – | – |
| Not Active | – | – | Not Active | 22% | – | – | 47% | COc1cc(/C=C(\C#N)c2c[nH]c3ccccc23)cc(OC)c1O | 59% | 95% | – | – |
| Not Active | – | – | Not Active | 33% | – | – | 13% | N#C/C(=C\c1cccnc1)c1c(-c2ccccc2)[nH]c2ccccc12 | – | 93% | – | inactive |
| Not Active | – | – | Not Active | – | inactive | inactive | – | COc1ccc2[nH]cc(C(C#N)c3cccnc3)c2c1 (stereo not given) | – | 45% | – | – |
| – | – | – | – | 16% | – | – | 21% | N#CC(Cc1cccnc1)c1c[nH]c2ccccc12 (stereo not given) | – | 5% | – | – |
| – | – | – | – | 45% | inactive | – | – | N#C/C(=C\c1c[nH]c2ccccc12)c1cccnc1 | – | 23% | – | – |
| Not Active | – | 115 µM | Not Active | 53% | – | – | 15% | COc1ccc2c(c1)c(/C(C#N)=C/c1cccnc1)cn2C | – | 33% | – | – |
| – | – | – | – | – | inactive | inactive | – | N#C/C(=C\c1cccc(Cl)c1)c1c[nH]c2ccccc12 | 19% | 94% | – | – |
| Not Active | – | – | Not Active | – | inactive | inactive | – | COc1cc(/C=C(\C#N)c2c[nH]c3ccccc23)cc(OC)c1OC | 6% | 81% | – | – |
| – | – | – | – | 13% | inactive | – | – | N#C/C(=C\c1ccc(Cl)cc1)c1c[nH]c2ccccc12 | – | 78% | – | – |
| Not Active | 0.00013 µM | – | Not Active | – | – | – | – | CC(=O)O[C@@]12CO[C@@H]1C[C@H](O)[C@@]1(C)C(=O)[C@H](O)C3=C(C)[C@@H](OC(=O)[C@H](O)[C@@H](NC(=O)OC(C)(C)C)c4ccccc4)C[C@@](O)([C@@H](OC(=O)c4ccccc4)[C@H]21)C3(C)C [DOCETAXEL ANHYDROUS] | – | – | – | – |
| Not Active | – | – | Not Active | 32% | inactive | – | – | COc1cc(OC)c(OC)cc1/C=C(\C#N)c1c[nH]c2ccccc12 | 40% | 100% | – | – |
| Not Active | – | – | Not Active | – | – | inactive | 14% | COc1ccc2[nH]cc(C(=O)/C(C#N)=C/c3cccnc3)c2c1 | – | 27% | – | – |
| – | – | – | – | – | inactive | inactive | – | COc1ccc2[nH]c(C)c(/C(C#N)=C/c3cccnc3)c2c1 | – | 69% | – | – |

More lines, now with the values behind:

| SMILES | IC50 [1] | GI50 (KB [2]) | IC50 [3] | IC50 [4] | inhibition (Ovis aries [6]; concentration not given here) | Activity (Ovis aries [7]) | inhibition (Ovis aries [6]) | Activity (Ovis aries [9]) | inhibition of growth at 1 µM (KB [5]) | inhibition of growth at 10 µM (KB [8]) | growth inhibition (GI) (KB [8]) | growth inhibition (GI) (KB [5]) |
| --- | --- | --- | --- | --- | --- | --- | --- | --- | --- | --- | --- | --- |
| COc1ccc(/C=C(\C#N)c2c[nH]c3ccccc23)c(OC)c1 | Not Active | – | 12 µM | Not Active | 76% | inactive | – | – | 35% | 99% | – | – |
| COc1cccc(/C=C(\C#N)c2c[nH]c3ccccc23)c1OC | Not Active | – | – | Not Active | – | inactive | inactive | – | 2% | 100% | – | – |
| COc1ccc2[nH]cc(/C(=C/C#N)Cc3cccnc3)c2c1 | Not Active | – | – | Not Active | 33% | inactive | – | – | – | – | inactive | – |
| COc1cc(OC)c(/C=C(\C#N)c2c[nH]c3ccccc23)c(OC)c1 | Not Active | – | – | Not Active | – | – | inactive | 13% | – | 83% | – | inactive |
| CSc1ccc(/C=C(\C#N)c2c[nH]c3ccccc23)cc1 | Not Active | – | – | Not Active | – | inactive | inactive | – | – | 98% | – | inactive |
| COc1cccc2c(/C(C#N)=C/c3cccnc3)c[nH]c12 | Not Active | – | – | Not Active | – | inactive | inactive | – | – | 85% | – | inactive |
| COc1cc2c(c(OC)c1OC)-c1ccc(OC)c(=O)cc1[C@@H](NC(C)=O)CC2 [COLCHICINE] | Not Active | 0.0042 µM | – | Not Active | – | – | – | – | – | – | – | – |
| COc1ccc2c(c1)c(/C(C#N)=C/c1cccnc1)cn2C(C)=O | Not Active | – | – | Not Active | – | inactive | inactive | – | – | 74% | – | – |
| N#C/C(=C\c1ccc(C(F)(F)F)cc1)c1c[nH]c2ccccc12 | Not Active | – | – | Not Active | 57% | inactive | – | – | – | 87% | – | inactive |
| COc1ccc2[nH]cc(/C(C#N)=C/C=C/c3cccnc3)c2c1 | Not Active | – | – | Not Active | 11% | inactive | – | – | – | 10% | – | – |
| COc1cccc(/C=C(\C#N)c2c[nH]c3ccccc23)c1 | Not Active | – | – | Not Active | 37% | – | – | 38% | – | 89% | – | inactive |
| COc1ccc(/C=C(\C#N)c2c[nH]c3ccccc23)cc1OC | Not Active | – | 20 µM | Not Active | 62% | inactive | – | – | 25% | 99% | – | – |
| N#C/C(=C\c1cccnc1)c1c(-c2ccsc2)[nH]c2ccccc12 | Not Active | – | 9.2 µM | Not Active | 70% | inactive | – | – | 12% | 99% | – | – |
| N#C/C(=C\c1ccc(F)cc1)c1c[nH]c2ccccc12 | – | – | – | – | 22% | inactive | – | – | – | 84% | – | inactive |
| N#C/C(=C\c1cccnc1)c1c[nH]c2ncccc12 | – | – | – | – | 19% | inactive | – | – | 29% | 100% | – | – |
| COc1cc(/C=C(\C#N)c2c[nH]c3ccccc23)cc(OC)c1 | – | – | – | – | 31% | – | – | 11% | 31% | 96% | – | – |
